Laboratory results from PubChem BioAssay AID463210 (The Scripps Research Institute Molecular Screening Center, 2010).
Among all 330,000 compounds or so, about 300 (0.091%) were called active.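 The calls were made as follows: active = percent activation above the screen-wide mean plus 3 SD (cut at about 25% in these data); inactive = the rest.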 The list comes from a sample in which actives are over-represented; it also holds similar structures and randomly drawn compounds.

The molecules below were run against Caspase-7 (Homo sapiens) (UniProt P55210) (assay: procaspase-7 activators, primary screen, counter-screen for procaspase-3 activator project, biochemical, absorbance, HTS, human (AID 463210)). Conditions: recombinant procaspase-7, Ac-DEVD-pNA absorbance 405 nm; at 8.5 µM; hits give high values; D23A/D198A/D206A triple mutant, cannot self-cleave; scale: DMSO 0, 5 µM enzyme 100.
Chain of Caspase-7 (Homo sapiens) (P55210 whole entry D23A/D198A/D206A): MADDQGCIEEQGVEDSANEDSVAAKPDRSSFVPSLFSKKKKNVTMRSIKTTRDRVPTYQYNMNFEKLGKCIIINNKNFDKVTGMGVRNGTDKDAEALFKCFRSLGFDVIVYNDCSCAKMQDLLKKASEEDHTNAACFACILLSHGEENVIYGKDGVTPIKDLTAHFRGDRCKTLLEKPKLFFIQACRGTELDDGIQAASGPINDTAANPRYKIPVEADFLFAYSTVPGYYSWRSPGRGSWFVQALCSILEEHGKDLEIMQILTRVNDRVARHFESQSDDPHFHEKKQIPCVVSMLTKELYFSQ
How it was run: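 Assay system – Uncleavable procaspase-7 mutant enzyme · Quantity – 2 µM procaspase-7 mutant as dispensed · Times – 1 h preincubation, 2 h reaction · Dosing – single nominal 8.5 µM compound dose, 0.8% DMSO final · Buffer or medium – Zinc-free 50 mM HEPES buffer, pH 7.4, with NaCl and Triton X-100 · Detection – Epi-absorbance of released pNA at 405 nm, two timepoints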

Row | Structure (SMILES) | activation
1 | COc1ccc(-n2cc(CNC3CCOCC3)c(-c3cccc(F)c3)n2)cc1 | -1.78% (inactive)
2 | CC1=NN(C(N)=S)C(=O)C1N=Nc1cc(Cl)ccc1Cl (stereo not drawn) | 42% (active)
3 | COc1ccc2c(c1)C(NS(=O)(=O)OCC(Cl)(Cl)Cl)CCC2 (stereo not drawn) | -4.56% (inactive)
4 | Cc1cc(C)c(C)c(S(=O)(=O)N2CCN(C(=O)c3ccc4c(=O)n5c(nc4c3)CCC5)CC2)c1C | 0.83% (inactive)
5 | COC(=O)Cc1c(C)c2ccc(OCC(=O)NCc3ccc4c(c3)OCO4)cc2oc1=O | 13.2% (inactive)
6 | CN1CCN(c2ccccc2NC(=O)COc2ccc(C3CCCCC3)cc2)CC1 | 6.3% (inactive)
7 | COc1ccccc1N1CCN(C(=O)c2ccc(NC3=NC4CS(=O)(=O)CC4S3)cc2)CC1 (stereo not drawn) | 5.2% (inactive)
8 | CCCCCCCC[n+]1cccc(C(=O)N2c3c(nc(N)[nH]c3=O)NC(C)C2C)c1 (stereo not drawn) | -2.79% (inactive)
9 | CC(=O)c1ccc(OC(=O)N2CCOCC2)cc1 | -1.27% (inactive)
10 | Cc1ccc(S(=O)(=O)N(CC(=O)NCCSC2CCCCC2)c2ccccc2F)cc1 | 12.3% (inactive)
11 | O=C(NC1CCc2ccccc21)C12CN(Cc3ccccc3)CC1C(c1cccc([N+](=O)[O-])c1)=NO2 (stereo not drawn) | 7.39% (inactive)
12 | CNS(=O)(=O)c1cccc(C(=O)NC2CCCc3ccccc32)c1 (stereo not drawn) | 38.5% (active)
13 | COc1cccc(C(=O)n2ccc(-c3cccs3)n2)c1 | 7.3% (inactive)
14 | Cc1ccc(S(=O)(=O)N2CCC3(CC2)OCCO3)c(C)c1 | 7.32% (inactive)
15 | CCOC(=O)N1CCN(C(=O)c2ccccc2SCC(=O)NCC2CCCCC2)CC1 | -1.95% (inactive)
16 | CC1(C)Cc2c(sc(NC(=O)C(=O)NCC3CCCO3)c2C(=O)O)CO1 (stereo not drawn) | 1.97% (inactive)
17 | COc1ccc(/C=N/Nc2nc3ccccc3c(=O)[nH]2)cc1 | 28.9% (active)
18 | Cc1cc(C)cc(Oc2c(C(F)(F)F)oc3cc(OCC(=O)O)ccc3c2=O)c1 | -4.44% (inactive)
19 | O=S(=O)(Cc1noc(-c2ccc(OC(F)(F)F)cc2)n1)c1ccc(F)cc1 | 10.7% (inactive)
20 | NC(=O)C1CCN(Cc2nc3c(Br)cc(Br)cc3c(=O)[nH]2)CC1 | -6.52% (inactive)

Row | Structure (SMILES) | activation
21 | CC(=O)N[C@@H](C)C(=O)N1CCC(n2nccc2NC(=O)CCCc2ccccc2)CC1 | 8.17% (inactive)
22 | C=CCN(c1ccccc1C(=O)NCC(=O)OCC)S(=O)(=O)c1ccc(C)cc1 | 4.75% (inactive)
23 | CCCCn1c(-c2cccc(C)c2)nc2cc3[nH]c(=O)c(C(C)C)nc3cc21 | 11.3% (inactive)
24 | O=C(O)CCS(=O)(=O)c1ccc(-c2ccccc2)cc1 | 6.38% (inactive)
25 | CC(C)C(c1nnnn1C(C)(C)C)N1CCN(Cc2cccnc2)CC1 (stereo not drawn) | -6.66% (inactive)
26 | COc1ccc(C(=O)N2CCCCC2C(=O)Nc2ccc(-n3nc(C)cc3C)cc2)o1 (stereo not drawn) | 0.38% (inactive)
27 | CCOC(=O)N1CCN(Cc2nnc(-c3ccccc3Cl)o2)CC1 | -1.71% (inactive)
28 | O=C(NCCCO)/C(=C\C=C\c1ccccc1)NC(=O)c1ccccc1Cl | 0.01% (inactive)
29 | CCOC(=O)/C=C/c1ccc(C(F)(F)F)cc1S(=O)(=O)NC(C)(C)C | 2.37% (inactive)
30 | CCCCCCCCCCOC(=O)Cn1c(COc2ccc(C)cc2)[n+](C)c2ccccc21 | 0.03% (inactive)
31 | O=C1OCCN1C(=O)[C@H]1[C@H](c2ccccc2)C(c2ccc(F)cc2)=NN1c1ccccc1 | -10.3% (inactive)
32 | Cn1c(C(=O)O)ccc1S(=O)(=O)N(Cc1ccccc1)Cc1ccccc1 | -2.76% (inactive)
33 | CC(=O)N1c2ccc(S(=O)(=O)N3CCCC(C(=O)NCc4ccc(Cl)cc4)C3)cc2CC1C (stereo not drawn) | 1.56% (inactive)
34 | COc1ccc(N2CCN(S(=O)(=O)c3cc4c5c(c3)C(C)C(=O)N5CCC4)CC2)cc1 (stereo not drawn) | 4.7% (inactive)
35 | CCCSc1ncccc1C(=O)O | 5.5% (inactive)
36 | CCOC(=O)c1cccc(NC(=O)c2ccc(F)cc2F)c1 | -3.97% (inactive)
37 | Cc1[nH]n(C(N)=S)c(=O)c1N=Nc1ccc(Cl)cc1Cl | -4.08% (inactive)
38 | COC(=O)c1ccc(N2CCOCC2)c(NC(=O)c2ccc(Br)o2)c1 | 1.06% (inactive)
39 | COc1cccc2cc(C(C)N(CCCN3CCOCC3)C(=O)Nc3ccc(Cl)cc3)oc12 (stereo not drawn) | 3.94% (inactive)
40 | CC(C)CN(CC(C)C)C(=O)CN1c2cccc3cccc(c23)S1(=O)=O | 4.17% (inactive)

Row | Structure (SMILES) | activation
41 | CN(CC(=O)Nc1ccccc1Cl)C(=O)COc1cccc2c1OC(C)(C)C2 | -0.56% (inactive)
42 | Cc1ccc2nsnc2c1S(=O)(=O)N1CCCC1C(=O)O (stereo not drawn) | 8.06% (inactive)
43 | CCN(C[C@H]1N[C@@](CC)(C(=O)OC)[C@H]2C(=O)N(C)C(=O)[C@@H]12)C(=O)Nc1ccc(F)cc1 | 3.05% (inactive)
44 | Cc1ccc(S(=O)(=O)NCC(=O)N(CC(=O)NCC2CCCO2)c2cccc(F)c2)cc1 (stereo not drawn) | -1.1% (inactive)
45 | Cn1cnnc1Sc1ccc(S(C)(=O)=O)cc1[N+](=O)[O-] | 6.34% (inactive)
46 | CCc1c(C)c2ccc(OC3CCCCC3=O)cc2oc1=O (stereo not drawn) | 4.02% (inactive)
47 | COc1ccc(CN(C)Cc2nc3cc(OC)c(OC)cc3c(=O)[nH]2)c(OC)c1 | 4.38% (inactive)
48 | O=C(O)CCN(Cc1ccccc1)S(=O)(=O)c1c(Cl)cccc1Cl | 3.54% (inactive)
49 | CCCCNS(=O)(=O)c1ccc2nc(SCC(=O)Nc3cc(C)cc(C)c3)[nH]c2c1 | 7.82% (inactive)
50 | COc1ccc(-c2onc3ccc(C(C)=O)cc23)cc1 | 68.7% (active)
51 | COc1ccc2sc(-c3ccc(S(C)(=O)=O)cc3)c(C#Cc3cncn3C)c2c1 | 32.4% (active)
52 | OCCC1CN(Cc2cccn2-c2nccs2)CCN1CCc1ccccc1 (stereo not drawn) | 3.58% (inactive)
53 | O=S(=O)(Oc1ccccc1C(=S)N1CCOCC1)c1ccc(Cl)cc1 | 5.11% (inactive)
54 | COc1ccc2sc(-c3ccc(S(C)(=O)=O)cc3)c(-c3ccc(C(N)=O)cc3)c2c1 | -9.45% (inactive)
55 | COc1ccc(Nc2ncnc3ccc(Br)cc23)c(OC)c1 | -0.33% (inactive)
56 | COc1ccccc1N=C(C)C1=C(O)COC1=O | 0.79% (inactive)
57 | Cc1nc(SCC(=O)N2CCc3ccccc3C2)c2c(C)c(C)sc2n1 | 18.1% (inactive)
58 | Cc1cccc(N2CC(C)Cn3c2nc2c3c(=O)n(CC(=O)OCc3ccccc3)c(=O)n2C)c1 (stereo not drawn) | 1.17% (inactive)
